Here are results for 45 compounds from ChEMBL document CHEMBL1132952, “2D QSAR modeling and preliminary database searching for dopamine transporter inhibitors using genetic algorithm variable selection of Molconn Z descriptors” (J Med Chem, 2000).

Molecules are shown by their SMILES.

Chain of Sodium-dependent dopamine transporter (Rattus norvegicus) (P23977 whole entry): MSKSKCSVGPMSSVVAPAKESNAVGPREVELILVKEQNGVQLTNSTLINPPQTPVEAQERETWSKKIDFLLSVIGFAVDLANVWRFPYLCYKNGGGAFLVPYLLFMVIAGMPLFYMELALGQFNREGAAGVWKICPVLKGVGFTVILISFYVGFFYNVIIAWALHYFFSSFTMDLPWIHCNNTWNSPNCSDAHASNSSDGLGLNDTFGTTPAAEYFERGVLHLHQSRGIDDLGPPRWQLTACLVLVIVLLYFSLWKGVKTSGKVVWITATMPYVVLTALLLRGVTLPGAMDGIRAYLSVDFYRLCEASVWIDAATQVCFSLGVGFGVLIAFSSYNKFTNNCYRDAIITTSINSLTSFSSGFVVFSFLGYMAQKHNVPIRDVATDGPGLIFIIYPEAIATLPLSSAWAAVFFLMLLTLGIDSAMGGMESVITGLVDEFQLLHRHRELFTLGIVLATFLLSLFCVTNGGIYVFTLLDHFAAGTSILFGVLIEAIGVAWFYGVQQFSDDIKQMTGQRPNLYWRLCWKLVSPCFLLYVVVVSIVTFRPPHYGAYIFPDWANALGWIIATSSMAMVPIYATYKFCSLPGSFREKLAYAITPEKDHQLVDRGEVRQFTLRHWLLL

One assay concerns the target Sodium-dependent dopamine transporter (Rattus norvegicus) (UniProt P23977). The assay can be described thus: Binding affinity to Dopamine transporter (DAT) using [3H]WIN-35428 at 1 uM. A digest of the protocol:
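Rat striatal membranes (male Sprague-Dawley, 200-225 g) in modified Krebs-HEPES buffer, pH 7.4. Each tube held 2.5 mg tissue (original wet weight) and 1.5 nM [3H]WIN 35,428. Membranes were preincubated 5 min with or without 1 μM test compound, in triplicate, then incubated 60 min on ice. Nonspecific binding was taken with 0.1 mM cocaine·HCl. Filtration through BSA-presoaked GF/B filters, scintillation counting.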
For the compound `CN1CCC(OC(c2ccccc2)c2ccc(Cl)cc2)C1` (stereo not given), the Specific binding was 8.43%.
The compound `CCOC(=O)N1CCN(Cc2c[nH]c3ccccc23)CC1` showed a Specific binding of 88.5%.
As for `O=C1c2ccccc2CC1CN1CCCCC1` (stereo not given), the Specific binding worked out at 89.9%.
Same read-out and setting: under `c1ccc2c(CN3CCOCC3)c[nH]c2c1` stands 88.1%; under `COc1cc(NCCN(CC(C)C)CC(C)C)c2ncccc2c1`, 81.6%.
The same measure, in the same setting: next, `CC(CN1CCCC1)OC(=O)C(c1ccccc1)C1C=CCC1` (stereo not given): 49.7%; `Clc1ccc(C2NCCNCc3ccccc32)cc1` (stereo not given): 54.3%.
As for `CCCCN(CCCC)CCC(=O)c1cc(-c2ccccc2)oc1-c1ccccc1`, the Specific binding amounted to 93.4%.
Same read-out and setting: next, `O=C1N2CCNc3ccccc3C(c3ccccc3)N1CC2` (stereo not given): 55.8%; `c1ccc(C(CN2CCCCC2)OCc2cccs2)cc1` (stereo not given): 42.1%.
The compound `CC(C(OC(=O)C1c2ccccc2-c2ccccc21)c1ccccc1)N(C)C` (stereo not given) yielded a Specific binding of 19%.

The next assay deals with Sodium-dependent dopamine transporter (Rattus norvegicus, UniProt P23977).
Chain of Sodium-dependent dopamine transporter (P23977 whole entry): as above
Take `CCC(=O)[C@@H]1C2CCC(C[C@@H]1OC(=O)c1ccccc1)N2C` (stereo not given in full): the inhibitory constant (Ki) is 309 nM.
The compound `COC(=O)CC[C@@H]1C2CCC(C[C@@H]1c1ccccc1)N2C` (stereo not given in full) showed a Ki of 22.9 nM.
In turn, `CN1C2CCC1[C@@H](CCCO)[C@@H](c1ccccc1)C2` (stereo not given in full) showed an inhibition constant (Ki) of 11 nM.
Same read-out and setting: next, `CN1C2CCC1[C@@H](CCC(=O)c1ccccc1)[C@@H](c1ccccc1)C2` (stereo not given in full): 28.2 nM.
For the compound `CC(C)OC(=O)[C@@H]1C2CC[C@H](C[C@@H]1c1ccc(I)cc1)N2C`, affinity was put at a Ki of 3.98 nM.
Turning to `C[C@@H]1CN(CCCn2c3ccccc3c3ccccc32)C[C@H](C)N1` [RIMCAZOLE], the Ki is 105 nM.
`O=C(OCCN1CCOCC1)C1(c2ccccc2)CCCCC1` gave a Ki of 5370 nM.
`COC(=O)CC(c1ccccc1)C1CCCCN1` (stereo not given) gave a Ki of 186 nM.
Still for that read-out and setting: under `COc1ccc2c(c1)CN(C)CC2c1ccc(Cl)c(Cl)c1` (stereo not given) [DICLOFENSINE] stands 7.08 nM; under `CC[C@H]1CC2[C@@H](CC(=O)OC)[C@@H](Cc3ccccc3)CC1N2C` (stereo not given in full), 309 nM.
For the compound `COc1ccc(C(O[C@H]2C[C@H]3CC[C@@H](C2)N3C)c2ccccc2)cc1` (stereo not given in full), the affinity corresponds to a Ki of 79.4 nM.
The same measure, in the same setting: next, `COC(=O)CCCC[C@@H]1C2CCC(C[C@@H]1c1ccccc1)N2C` (stereo not given in full): 30.2 nM; `CC(=O)[C@@H]1C2CCC(C[C@@H]1OC(=O)c1ccccc1)N2C` (stereo not given in full): 191 nM.
The same measure, in the same setting: next, `c1ccc2sc(C3(N4CCCCC4)CCCCC3)cc2c1`: 10 nM; `NC12CCC(c3ccccc3)(CC1)CC2`: 83.2 nM; `CN1[C@@H]2CC[C@H]1C[C@@H](OC(c1ccccc1)c1cccc(C(F)(F)F)c1)C2` (stereo not given in full): 191 nM.
On to `CC(NC(C)(C)C)C(=O)c1cccc(Cl)c1` (stereo not given) [BUPROPION], for which the Ki is 372 nM.
The same measure, in the same setting: under `CCCC[C@H]1CC2[C@@H](CC(=O)OC)[C@@H](Cc3ccccc3)CC1N2C` (stereo not given in full) stands 8510 nM; under `COC(=O)C[C@@H]1C2C[C@H](C)C(C[C@@H]1Cc1ccccc1)N2C` (stereo not given in full), 214 nM; under `COC(=O)[C@@H]1C2CC[C@H](C[C@@H]1c1ccc(I)cc1)N2C`, 2.09 nM.
Same read-out and setting: under `COc1ccccc1OC(CCN)c1ccccc1` (stereo not given) stands 562 nM; under `CN(C)C/C=C(\c1cccnc1)c1cccc(Br)c1`, 11200 nM.
Same read-out and setting: next, `CCCN1CCCC(c2ccc(O)cc2)C1` (stereo not given): 562 nM; `COC(=O)/C=C/[C@@H]1C2CCC(C[C@@H]1c1ccccc1)N2C` (stereo not given in full): 21.9 nM; `COC(=O)C1C2CC[C@H](C[C@@H]1c1ccc(Cl)cc1)N2C` (stereo not given in full): 2 nM.
As for `CN1[C@@H]2CC[C@H]1C[C@@H](OC(c1ccccc1)c1ccccc1N)C2` (stereo not given in full) [AMINOBENZTROPINE], the Ki was 1860 nM.
On the same count and under the same terms, next, `COC(=O)/C=C/CC[C@@H]1C2CCC(C[C@@H]1c1ccccc1)N2C` (stereo not given in full): 20 nM; `COC(=O)[C@@H]1C2CC[C@H](C[C@@H]1c1ccc(C)cc1)N2C`: 5.01 nM; `CN1[C@@H]2CC[C@H]1C[C@@H](OC(c1ccccc1)c1ccc(Cl)c(Cl)c1)C2` (stereo not given in full): 21.4 nM.
Turning to `CCC[C@H]1CC2[C@@H](CC(=O)OC)[C@@H](Cc3ccccc3)CC1N2C` (stereo not given in full), the inhibition constant Ki was 4170 nM.
`COC(=O)[C@@H]1C2CC[C@H](C[C@@H]1c1ccccc1)N2C` gave a Ki of 87.1 nM.
The same measure, in the same setting: under `CN1C2CCC1[C@@H](CCCc1ccccc1)[C@@H](c1ccccc1)C2` (stereo not given in full) stands 16.2 nM; under `CN1C2CCC1[C@@H](/C=C/CO)[C@@H](c1ccccc1)C2` (stereo not given in full), 16.2 nM.
As to `COC(=O)C[C@@H]1C2C[C@H](Cc3ccccc3)C(C[C@@H]1Cc1ccccc1)N2C` (stereo not given in full), the Ki was 3090 nM.

For orientation: Ki means a measure of affinity in units of concentration, obtained from inhibition or displacement. Read a low Ki as a stronger hold on the target.
